From ChEMBL document CHEMBL1145446, “Phosphonated carbocyclic 2'-oxa-3'-azanucleosides as new antiretroviral agents” (J Med Chem, 2007)
≈ marks a conversion by molar mass, not a printed value. Blank lines part the entries; values can stand above or below the compound they belong to. Calls of active or inactive are those of the source. No cut-off for these calls is given here.

Columns and labels:
[1] = test system: Human T-cell leukemia virus type I; assay: Antiviral activity against HTLV1 in human PBMC at 25 uM; assay type: functional, organism-based
Procedure, shortened: (§1)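 Fresh human PBMC cultures were given compound at 100, 25, 5 or 1 µM immediately before exposure to HTLV-1. Infection was read out as Tax/Rex viral mRNA expression by liquid hybridization assay 3 weeks after virus exposure.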

[2] = test system: Human T-cell leukemia virus type I; assay: Antiviral activity against HTLV1 in human PBMC; assay type: functional; procedure, shortened: as §1
[3] = test system: Human T-cell leukemia virus type I; assay: Antiviral activity against HTLV1 in human PBMC at 5 uM; assay type: functional, organism-based; procedure, shortened: as §1
[4] = test system: Human T-cell leukemia virus type I; assay: Antiviral activity against HTLV1 in human PBMC at 1 uM; assay type: functional, organism-based; procedure, shortened: as §1
[5] = test system: Human T-cell leukemia virus type I; assay: Antiviral activity against HTLV1 in human PBMC at 100 uM; assay type: functional, organism-based; procedure, shortened: as §1
PBMC = assay: Cytotoxicity against PBMC after 1 week by trypan blue exclusion test; assay type: cell-based; conditions: human, 168 h
Procedure, shortened: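 Freshly separated PBMCs were cultured short-term with compound and interleukin 2, without other stimuli. Cell growth and death were assessed on day 7, and cytotoxicity was expressed as CC20.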

[6] = test system: Human T-cell leukemia virus type I; assay: Inhibition of HTLV1 reverse transcriptase
Procedure, shortened: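 Cell-free assay of HTLV-1 reverse transcriptase, with compounds activated by incubation with human PBMC crude extract. Reverse transcription was read out by RT-PCR using a 20-cycle amplification program.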

Structure (SMILES): CCOP(=O)(CC1CC(n2cc(C)c(=O)[nH]c2=O)ON1C)OCC (stereo not given)
Activity [1]: Active | MPC [2]: 1 µM | Activity [3]: Active | Activity [4]: Active | Activity [5]: Active | CC20 (PBMC): > 2048 µM | GI25 (PBMC): 817 µM

Structure (SMILES): CCOP(=O)(CC1CC(n2cc(F)c(=O)[nH]c2=O)ON1C)OCC (stereo not given)
Activity [1]: Active | MPC [2]: 1 µM | Activity [3]: Active | Activity [4]: Active | Activity [5]: Active | CC20 (PBMC): > 2048 µM | GI25 (PBMC): 119 µM

Continued, in another order:

MIC [6]: > 10000 nM
Structure (SMILES): CCOP(=O)(CC1CC(n2cnc3c(N)ncnc32)ON1C)OCC (racemic)
MPC [2]: >100 µM | CC20 (PBMC): > 2048 µM | GI25 (PBMC): 121 µM

MIC [6]: 8 nM (≈ 3.41 ng/mL)
Structure (SMILES): CCOP(=O)(CC1CC(n2cc(Br)c(=O)[nH]c2=O)ON1C)OCC (racemic)
MPC [2]: >100 µM | CC20 (PBMC): > 2048 µM | GI25 (PBMC): 215 µM

MIC [6]: 4 nM (≈ 1.07 ng/mL)
Structure (SMILES): Cc1cn([C@H]2C[C@H](N=[N+]=[N-])[C@@H](CO)O2)c(=O)[nH]c1=O [ZIDOVUDINE]
Activity [1]: Active | MPC [2]: 1 µM | Activity [3]: Active | Activity [4]: Active | Activity [5]: Active | CC20 (PBMC): 1153 µM | GI25 (PBMC): 15 µM
